Laboratory results taken from ChEMBL document CHEMBL1122555, “Design, synthesis, and testing of potential antisickling agents. 3. Ethacrynic acid” (J Med Chem, 1984).

What was measured:
Assay type in all cases: ADME
[1] = Compound was evaluated, at a concentration of 10 mM acid, for its ability to increase the solubility of sickle hemoglobin; details: 10000 µM
Procedure, shortened: (§1)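 Sodium salt of acid (made with 1 equiv NaHCO3, 0.18 M stock in 0.15 M phosphate pH 7.4) diluted into HbS (~35 g %, 0.15 M phosphate), deoxygenated with dithionite, sealed in EPR tubes; final drug 5–40 mM. Spun alongside deoxy-HbS buffer control and 40 mM phenylalanine control; solubility at 35 °C, g/dL. Ratio = drug/control solubility; % increase relative to initial minus control; SD reported.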

[2] = Compound was evaluated, at a concentration of 20 mM acid, for its ability to increase the solubility of sickle hemoglobin; details: 20000 µM; procedure, shortened: as §1
[3] = Compound was evaluated, at a concentration of 5 mM acid, for its ability to increase the solubility of sickle hemoglobin; details: 5000 µM; procedure, shortened: as §1
[4] = Compound was evaluated, at a concentration of 40 mM acid, the solubility ratio is obtained by dividing the solubility of sickle hemoglobin (HbS) with the compound (grams per deciliter) by the solubility of the untreated sample (grams per deciliter); details: 40000 µM; procedure, shortened: as §1
[5] = Compound was evaluated, at a concentration of 5 mM acid, the solubility ratio is obtained by dividing the solubility of sickle hemoglobin (HbS) with the compound (grams per deciliter) by the solubility of the untreated sample (grams per deciliter); details: 5000 µM; procedure, shortened: as §1
[6] = Compound was evaluated, at a concentration of 10 mM acid, the solubility ratio is obtained by dividing the solubility of sickle hemoglobin (HbS) with the compound (grams per deciliter) by the solubility of the untreated sample (grams per deciliter); details: 10000 µM; procedure, shortened: as §1
[7] = Compound was evaluated, at a concentration of 40 mM acid, for its ability to increase the solubility of sickle haemoglobin; details: 40000 µM; procedure, shortened: as §1
[8] = Compound was evaluated, at a concentration of 20 mM acid, the solubility ratio is obtained by dividing the solubility of sickle hemoglobin (HbS) with the compound (grams per deciliter) by the solubility of the untreated sample (grams per deciliter); details: 20000 µM; procedure, shortened: as §1
[9] = Compound was evaluated, at a concentration of 40 mM acid, for its ability to increase the solubility of sickle hemoglobin; details: 40000 µM; procedure, shortened: as §1

Structure (SMILES) | HbS solubilized [1] [%] | HbS solubilized [2] [%] | HbS solubilized [3] [%] | Solubility ratio [4] | Solubility ratio [5] | Solubility ratio [6] | HbS solubilized [7] [%] | Solubility ratio [8] | HbS solubilized [9] [%]
O=C(O)COCc1ccc(Cl)c(Cl)c1 | 42.6 | 82.3 | 22.1 | 1.345 | 1.087 | 1.166 | 88 | 1.321 | –
O=C(O)COCc1ccc(Br)cc1 | 25.8 | 51 | 13 | 1.398 | 1.059 | 1.118 | – | 1.233 | 87.7
C=C(CC)C(=O)c1ccc(OCC(=O)O)c(Cl)c1Cl [ETHACRYNIC ACID] | 39.5 | 76.2 | 25.3 | 1.375 | 1.106 | 1.166 | – | 1.317 | 89.4
